Series [1] is described as follows: Terminal elimination half life in healthy human administered as single oral dose. Format: ADME, organism-based. Particulars: in vivo, read-out: beta t1/2 (converted); call rule not given here.
The target of series [2] is T1, Cholesteryl ester transfer protein (Homo sapiens, UniProt P11597).
T1 sequence (P11597 whole entry): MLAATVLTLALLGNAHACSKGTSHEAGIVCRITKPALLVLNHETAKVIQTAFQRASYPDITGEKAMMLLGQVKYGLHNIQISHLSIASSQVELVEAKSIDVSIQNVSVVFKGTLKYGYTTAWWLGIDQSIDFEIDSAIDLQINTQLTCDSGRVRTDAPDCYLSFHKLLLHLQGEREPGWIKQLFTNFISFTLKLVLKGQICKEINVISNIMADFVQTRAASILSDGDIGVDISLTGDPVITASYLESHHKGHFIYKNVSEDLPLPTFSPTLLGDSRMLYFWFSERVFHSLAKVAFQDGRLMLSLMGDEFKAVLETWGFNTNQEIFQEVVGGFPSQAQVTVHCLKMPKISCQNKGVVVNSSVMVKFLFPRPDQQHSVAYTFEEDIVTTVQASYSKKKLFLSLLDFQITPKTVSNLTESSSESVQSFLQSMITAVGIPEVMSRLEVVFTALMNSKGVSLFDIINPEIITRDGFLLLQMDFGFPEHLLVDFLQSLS
Nature of the series: Inhibition of human recombinant CETP by fluorescence transfer assay.

Series [3] is described as follows: Drug concentration in adipose fat of hemizygous human CETP transgenic mouse at 10 mg/kg, po dosed for 5 consecutive days measured on day 21 after cessation of drug treatment. Format: ADME, organism-based, Adipose tissue. Details: dose 10 mg/kg, route oral. The settings on record: in vivo. The gist of the method: (§1)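 Male hCETP transgenic mice given oral doses for 5 days in 0.5% hydroxyethylcellulose. Tissues and plasma collected at day 3 and day 21 after the last dose. Fat diluted 6:1 with acetonitrile and homogenized. Analysis by LC/MS/MS on a C18 column with QCs at 4.0−1000 nM, accepted within 30% of target.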

The subject of series [4] is Kidney. Nature of the series: Drug concentration in kidney of hemizygous human CETP transgenic mouse at 10 mg/kg, po dosed for 5 consecutive days measured on day 21 after cessation of drug treatment. The format is ADME, organism-based. The settings on record: in vivo. More on the design: dose 10 mg/kg, route oral. The procedure, abridged:
as §1

For series [5], the system named is Muscle tissue. Nature of the series: Drug concentration in muscle of hemizygous human CETP transgenic mouse at 10 mg/kg, po dosed for 5 consecutive days measured on day 21 after cessation of drug treatment. The format is ADME, organism-based. The settings on record: in vivo. More on the design: dose 10 mg/kg, route oral. The gist of the method: as §1
Series [6] concerns Kidney. Briefly: Drug concentration in kidney of hemizygous human CETP transgenic mouse at 10 mg/kg, po dosed for 5 consecutive days measured on day 3 after cessation of drug treatment. The format is ADME, organism-based. More on the design: dose 10 mg/kg, route oral. Particulars: in vivo. The gist of the method: as §1
For series [7], the system named is Muscle tissue. Nature of the series: Drug concentration in muscle of hemizygous human CETP transgenic mouse at 10 mg/kg, po dosed for 5 consecutive days measured on day 3 after cessation of drug treatment. The settings on record: in vivo. Format: ADME, organism-based. Details: dose 10 mg/kg, route oral. The gist of the method: as §1
The nature of series [8]: Drug concentration in adipose fat of hemizygous human CETP transgenic mouse at 10 mg/kg, po dosed for 5 consecutive days measured on day 3 after cessation of drug treatment. Details: dose 10 mg/kg, route oral. The settings on record: in vivo. Format: ADME, organism-based, Adipose tissue. The procedure, abridged:
as §1

The test system of series [9] is Plasma. Briefly: Drug concentration in plasma of hemizygous human CETP transgenic mouse at 10 mg/kg, po dosed for 5 consecutive days measured on day 3 after cessation of drug treatment. The format is ADME, organism-based. More on the design: dose 10 mg/kg, route oral. Particulars: in vivo. The gist of the method: as §1
The subject of a further series is Liver. Briefly: Drug concentration in liver of hemizygous human CETP transgenic mouse at 10 mg/kg, po dosed for 5 consecutive days measured on day 3 after cessation of drug treatment. Format: ADME, organism-based. The settings on record: in vivo. More on the design: dose 10 mg/kg, route oral. The gist of the method: as §1
A further series relates to Mus musculus. Briefly: Increase in HDL-cholesterol in hemizygous human CETP transgenic mouse at 10 mg/kg, po dosed for 5 consecutive days. The format is functional. The procedure, abridged:
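Male hemizygous hCETP or hCETP/hApoB100 transgenic mice, 26−30 weeks, chow-fed. Compound suspended in 0.5% aqueous hydroxyethylcellulose, oral gavage each morning for 5 or 14 days. EDTA blood taken 7 h post-dose (fed for 5-day, after 4 h fast for 14-day) from vena facialis under isoflurane. HDL/LDL cholesterol measured on Cobas Integra 400 Plus. Mean ± SEM, one-way ANOVA with Bonferroni.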

Series [10] in a line: Drug concentration in testes of hemizygous human CETP transgenic mouse at 10 mg/kg, po dosed for 5 consecutive days measured on day 21 after cessation of drug treatment. Format: ADME, organism-based, Testis. Details: dose 10 mg/kg, route oral. The settings on record: in vivo. The procedure, abridged:
as §1

Series [11] in a line: Drug concentration in testes of hemizygous human CETP transgenic mouse at 10 mg/kg, po dosed for 5 consecutive days measured on day 3 after cessation of drug treatment. Format: ADME, organism-based, Testis. Details: dose 10 mg/kg, route oral. Particulars: in vivo. The procedure, abridged: as §1
Series [12] relates to Plasma. Briefly: Plasma concentration in hemizygous human CETP transgenic mouse at 10 mg/kg, po dosed for 5 consecutive days measured on day 5 and day 7 post dose. The format is ADME, organism-based. Details: dose 10 mg/kg, route oral. Particulars: in vivo.

For the compound `Cc1cc(C)c2c(c1)[C@@H](N(Cc1cc(C(F)(F)F)cc(C(F)(F)F)c1)c1nnn(C)n1)CCCN2C[C@H]1CC[C@H](C(=O)O)CC1` [EVACETRAPIB], in series [1], the half-life is 44 h.

In general, IC50 refers to the concentration that gives 50% inhibition. For the compound `CC(C)c1nc2c(c3c1[C@@H](c1ccc(C(F)(F)F)cc1)OC31CCCC1)[C@@H](O)CC(C)(C)C2`, the IC50 in series [2] was found to be 51 nM.

For `CC(C)c1nc2c(c3c1[C@@H](c1ccc(F)cc1)OC31CCCC1)[C@@H](O)CC(C)(C)C2`, in [2], the IC50 turned out to be 796 nM.

Take `COc1cc(F)c(C(C)C)cc1-c1ccc(C(F)(F)F)cc1CN1C(=O)O[C@H](c2cc(C(F)(F)F)cc(C(F)(F)F)c2)[C@@H]1C` [ANACETRAPIB]: the Drug uptake entry (in [3]; in the series with Kidney [4]; with Muscle tissue [5]; with Kidney [6]; with Muscle tissue [7]; in series [8]) was “Active” throughout. Besides, the Drug uptake entry (with Plasma [9]; in the series with Liver; in series [10]; in series [11]) was “Active” each time. Besides, in the series with Mus musculus, the Activity is reported as 50.5%. In addition, the concentration in the series on Plasma [12] was 507 nM. Besides, in series [1], the half-life is 83 h.

As to `CC(C)c1nc2c(c3c1[C@@H](c1ccc(C(F)(F)F)cc1)OC3(C)C)[C@@H](O)CC(C)(C)C2`, the IC50 in series [2] was 548 nM.

On to `CCOC(=O)N1c2ccc(C(F)(F)F)cc2[C@@H](N(Cc2cc(C(F)(F)F)cc(C(F)(F)F)c2)C(=O)OC)C[C@H]1CC` [TORCETRAPIB], for which the half-life in series [1] was 221 h.

With `CC(C)c1nc2c(c3c1[C@@H](c1ccc(C(F)(F)F)nc1)OC31CCCC1)[C@@H](O)CC(C)(C)C2`, the IC50 in series [2] turned out to be 135 nM.

In the case of `CC(C)c1nc2c(c3c1[C@@H](c1ccc(C(F)(F)F)cn1)OC31CCCC1)[C@@H](O)CC(C)(C)C2`, the IC50 in series [2] was found to be 96 nM.

Regarding `CC(C)c1nc2c(c3c1[C@H](c1ccc(C(F)(F)F)cc1)OC31CCOCC1)[C@H](O)CC(C)(C)C2`, the concentration for half-maximal inhibition (IC50) in [2] worked out at 576 nM.

For `CC(C)c1nc2c(c3c1[C@@H](c1ccc(C(C)(C)C)cc1)OC31CCCC1)[C@@H](O)CC(C)(C)C2`, the IC50 in [2] amounted to 29 nM.

Consider `CC(C)c1nc2c(c3c1[C@@H](c1ccccc1)OC31CCCC1)[C@@H](O)CC(C)(C)C2`, for which the IC50 in series [2] came out at 4050 nM.

Source of the values: ChEMBL document CHEMBL3351249, “Potent cholesteryl ester transfer protein inhibitors of reduced lipophilicity: 1,1'-spiro-substituted hexahydrofuroquinoline derivatives” (J Med Chem, 2014).
